Data taken from paper PMC11301096 (iScience, 2024).
No end group written: not given here. *: point of attachment. Biotin = O=C1N[C@H]2[C@H](CS[C@H]2CCCCC(=O)*)N1

Columns and labels:
[1] = tested on: L-O2 cells; experiment: Cell cycle analysis by flow cytometry; assay type: cell-based, human; details: 20 μM BO1, 48 h
Procedure, shortened: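 Cells (5×10^5 per 100 mm dish) attached for 24 h, then exposed to test compound for 48 h. Cell pellets fixed in 70% ethanol for 4 h and washed twice with PBS. Stained with a DNA-content quantitation kit; cell-cycle distribution read by flow cytometry.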

[2] = tested on: human normal hepatocyte L-O2; experiment: CCK-8 proliferative activity; assay type: cell-based; details: 10 μM and 20 μM BO1, CCK-8, 48 h
Procedure, shortened: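 Normal hepatocytes seeded at 4×10^3/well and incubated 24 h, then exposed to test compound for 48 h. CCK-8 reagent added for 1–2 h protected from light; absorbance measured at 450 nm. Three independent experiments.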

[3] = tested on: Hep 3B cells; experiment: CCK-8 proliferative activity; assay type: cell-based, human; details: read-out: IC50, proliferation; CCK-8, 48 h, mean of n = 3
Procedure, shortened: (§1)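 Cells grown in DMEM with 10% FBS and 1% antibiotics at 37°C, 5% CO2; log-phase cells used. Seeded at 4×10^3/well for 24 h, then exposed to graded doses of test compound (DMSO stock) for 48 h. CCK-8 reagent added for 1–2 h in the dark; absorbance read at 450 nm. Three independent experiments.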

[4] = tested on: L-O2 cells; experiment: Hoechst 33258 staining; assay type: cell-based, human; details: 20 μM BO1, 48 h
Procedure, shortened: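 Seeded at 4×10^4 cells/well for 24 h, then treated 48 h. Fixed in 4% tissue fixative for 15 min and stained with Hoechst 33258 for 5 min. Washed twice with PBS; nuclei viewed by fluorescence microscopy.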

[5] = In vivo xenograft model, toxicity read-outs; parameters: species or system BALB/c-Nude mice; details: BO1 4.57 mg/kg intraperitoneally every other day, two weeks, n = 6
Procedure, shortened: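 Four-week-old male nude mice acclimatised 7 days, then implanted subcutaneously with 2×10^6 Hep 3B cells; randomised into two groups of 6. Once tumours reached 100 mm3, given 200 μL saline or test compound intraperitoneally every other day, with weighing and tumour measurement. Killed after two weeks; serum taken for ALT, AST and creatinine.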

[6] = tested on: Huh7 cells; experiment: CCK-8 proliferative activity; assay type: cell-based, human; details: read-out: IC50, proliferation; CCK-8, 48 h, mean of n = 3
Procedure, shortened: as §1

[7] = molecular target: HSP90A (Homo sapiens, UniProt P07900); experiment: Biotinylated pull-down with western blot; assay type: binding; details: compared to samples extracted with IgG; cell extracts, 4°C, 12 h
Procedure, shortened: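 Bead-bound biotin-labelled test compound (4°C, 3 h) rotated with cell extracts at 4°C for 12 h. Beads washed in ice-cold NT2 buffer (4°C, 5 min), then four more washes. Bound proteins eluted with protein elution buffer plus DTT at 37°C for 2 h. Eluates analysed by LC-MS and western blot, with an IgG pull-down as negative control.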

Substance	cell cycle progression [1]	activity of normal hepatocytes (proliferative activity) [2]	IC50 [3]	nuclear fluorescence staining [4]	histopathological examination of major organs (heart, liver, spleen, and kidney), H&E [5]	serum alanine aminotransferase (ALT) activity [5]	serum aspartate aminotransferase (AST) activity [5]	serum creatinine (CREA) activity [5]	IC50 [6]	HSP90A in samples pulled by bio-BO1 (western blot) [7]
GIGSAILSAGKSIIKGLAKGLAEHF-NH2 [BO1, Bombinin-BO1]	not significantly affected	no significant change	15.2 µM	no significant changes	normal findings	comparable to those of control mice	comparable to those of control mice	comparable to those of control mice	24.9 µM	
bio-BO1: Biotin-labeled BO1 (Biotin-GIGSAILSAGKSIIKGLAKGLAEHF-NH2; SMILES CC[C@H](C)[C@H](NC(=O)CNC(=O)CCCC[C@@H]1SC[C@@H]2NC(=O)N[C@@H]21)C(=O)NCC(=O)N[C@@H](CO)C(=O)N[C@@H](C)C(=O)N[C@H](C(=O)N[C@@H](CC(C)C)C(=O)N[C@@H](CO)C(=O)N[C@@H](C)C(=O)NCC(=O)N[C@@H](CCCCN)C(=O)N[C@@H](CO)C(=O)N[C@H](C(=O)N[C@H](C(=O)N[C@@H](CCCCN)C(=O)NCC(=O)N[C@@H](CC(C)C)C(=O)N[C@@H](C)C(=O)N[C@@H](CCCCN)C(=O)NCC(=O)N[C@@H](CC(C)C)C(=O)N[C@@H](C)C(=O)N[C@@H](CCC(=O)O)C(=O)N[C@@H](Cc1c[nH]cn1)C(=O)N[C@@H](Cc1ccccc1)C(N)=O)[C@@H](C)CC)[C@@H](C)CC)[C@@H](C)CC)										significantly detected
